ChEMBL document CHEMBL1134607, “Synthesis and structure-activity relationships of a new model of arylpiperazines. Study of the 5-HT(1a)/alpha(1)-adrenergic receptor affinity by classical hansch analysis, artificial neural networks, and computational simulation of ligand recognition” (J Med Chem, 2001)

biological target: T1, 5-hydroxytryptamine receptor 1A (Rattus norvegicus, UniProt P19327); test: In vitro binding affinity towards 5-hydroxytryptamine 1A receptor in rat cerebral cortex membranes; format: cell membranes, Membrane
T1 sequence (P19327 whole entry): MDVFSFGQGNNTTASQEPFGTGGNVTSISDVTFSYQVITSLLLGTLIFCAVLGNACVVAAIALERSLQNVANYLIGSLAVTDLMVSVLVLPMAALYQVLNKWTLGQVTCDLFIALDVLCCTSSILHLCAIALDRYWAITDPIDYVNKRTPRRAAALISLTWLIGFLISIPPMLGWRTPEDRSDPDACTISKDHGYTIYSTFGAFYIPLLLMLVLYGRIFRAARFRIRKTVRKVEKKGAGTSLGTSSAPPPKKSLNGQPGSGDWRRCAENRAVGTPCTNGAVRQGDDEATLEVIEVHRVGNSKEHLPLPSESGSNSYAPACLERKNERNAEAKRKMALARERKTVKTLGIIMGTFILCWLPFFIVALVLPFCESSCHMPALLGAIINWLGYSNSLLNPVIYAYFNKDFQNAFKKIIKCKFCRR
Method in brief: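 Rat cerebral cortex membranes, washed and preincubated 10 min at 37 °C. About 1 mg protein incubated 15 min at 37 °C with 0.6 nM [3H]8-OH-DPAT in 50 mM Tris-HCl pH 7.4 containing 10 nM clonidine and 30 nM prazosin. Nonspecific binding with 10 µM 5-HT. Triplicates, filtration, scintillation counting. Ki by Cheng-Prusoff from fitted IC50. Prescreen at 10^-6 M, full curves if displacement ≥55%.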

SMILES | Ki [nM]
CCCOC(=O)c1ccccc1N1CCN(CCCCN2C(=O)C3CCCN3C2=O)CC1 (configuration not stated) | 4.8
CC(C)C(=O)Nc1cccc(N2CCN(CCCCN3C(=O)C4CCCN4C3=O)CC2)c1.Cl (configuration not stated) | 193
N#Cc1ccccc1N1CCN(CCCCN2C(=O)C3CCCN3C2=O)CC1 (configuration not stated) | 4
COc1ccccc1N1CCN(CCCN2CC(=O)N3CCCCC3C2=O)CC1 (configuration not stated) | 143
CCCCOc1ccccc1N1CCN(CCCCN2CC(=O)N3CCCC3C2=O)CC1 (configuration not stated) | 8.7
CCCOC(=O)c1ccccc1N1CCN(CCCCN2CC(=O)N3CCCCC3C2=O)CC1 (configuration not stated) | 28
CCCNC(=O)c1ccccc1N1CCN(CCCN2CC(=O)N3CCCCC3C2=O)CC1 (configuration not stated) | 4610
N#Cc1ccccc1N1CCN(CCCN2CC(=O)N3CCCC3C2=O)CC1 (configuration not stated) | 27
CCCCOc1ccccc1N1CCN(CCCCN2C(=O)C3CCCCN3C2=O)CC1 (configuration not stated) | 2.2
O=C1C2CCCN2C(=O)CN1CCCCN1CCN(c2cccc(C(F)(F)F)c2)CC1 (configuration not stated) | 5.5
CCCCOc1ccccc1N1CCN(CCCN2C(=O)C3CCCN3C2=O)CC1 (configuration not stated) | 15
COc1ccccc1N1CCN(CCCCN2CC(=O)N3CCCC3C2=O)CC1 (configuration not stated) | 12
CCCCOc1ccccc1N1CCN(CCCN2CC(=O)N3CCCCC3C2=O)CC1 (configuration not stated) | 92
Cc1ccccc1N1CCN(CCCN2CC(=O)N3CCCC3C2=O)CC1 (configuration not stated) | 48
Cc1ccccc1N1CCN(CCCN2C(=O)C3CCCCN3C2=O)CC1 (configuration not stated) | 220
O=C1C2CCCCN2C(=O)N1CCCCN1CCN(c2ccccc2Br)CC1 (configuration not stated) | 3.4

SMILES | Ki [nM]
Cc1ccccc1N1CCN(CCCCN2CC(=O)N3CCCCC3C2=O)CC1 (configuration not stated) | 32
CCCOC(=O)c1ccccc1N1CCN(CCCN2C(=O)C3CCCCN3C2=O)CC1 (configuration not stated) | 46
CC(C)C(=O)Nc1cccc(N2CCN(CCCCN3CC(=O)N4CCCCC4C3=O)CC2)c1 (configuration not stated) | 198
Nc1cccc(N2CCN(CCCCN3C(=O)C4CCCCN4C3=O)CC2)c1 (configuration not stated) | 68
O=C1C2CCCCN2C(=O)N1CCCCN1CCN(c2cccc(Br)c2)CC1 (configuration not stated) | 5.4
N#Cc1ccccc1N1CCN(CCCN2C(=O)C3CCCCN3C2=O)CC1 (configuration not stated) | 65
O=C1C2CCCN2C(=O)N1CCCN1CCN(c2cccc(Br)c2)CC1 (configuration not stated) | 34
N#Cc1ccccc1N1CCN(CCCCN2CC(=O)N3CCCCC3C2=O)CC1 (configuration not stated) | 15
CCCNC(=O)c1ccccc1N1CCN(CCCCN2CC(=O)N3CCCC3C2=O)CC1 (configuration not stated) | 1230
CC(C)C(=O)Nc1cccc(N2CCN(CCCN3C(=O)C4CCCCN4C3=O)CC2)c1 (configuration not stated) | 776
CCCNC(=O)c1ccccc1N1CCN(CCCCN2C(=O)C3CCCCN3C2=O)CC1 (configuration not stated) | 378
CC(C)C(=O)Nc1cccc(N2CCN(CCCN3CC(=O)N4CCCC4C3=O)CC2)c1 (configuration not stated) | 266
O=C1C2CCCCN2C(=O)CN1CCCN1CCN(c2cccc(C(F)(F)F)c2)CC1 (configuration not stated) | 179
Nc1cccc(N2CCN(CCCN3C(=O)C4CCCN4C3=O)CC2)c1 (configuration not stated) | 1180
CCCNC(=O)c1ccccc1N1CCN(CCCN2C(=O)C3CCCN3C2=O)CC1 (configuration not stated) | 808
O=C1C2CCCCN2C(=O)N1CCCCN1CCN(c2ccccc2Oc2ccccc2)CC1 (configuration not stated) | 0.6

biological target: T2, Adrenergic receptor alpha-1 (Rattus norvegicus, UniProt P15823+P23944+P43140); test: In vitro binding affinity towards alpha-1 adrenergic receptor in rat cerebral cortex membranes; format: cell membranes, Membrane
T2 sequence (P15823 whole entry): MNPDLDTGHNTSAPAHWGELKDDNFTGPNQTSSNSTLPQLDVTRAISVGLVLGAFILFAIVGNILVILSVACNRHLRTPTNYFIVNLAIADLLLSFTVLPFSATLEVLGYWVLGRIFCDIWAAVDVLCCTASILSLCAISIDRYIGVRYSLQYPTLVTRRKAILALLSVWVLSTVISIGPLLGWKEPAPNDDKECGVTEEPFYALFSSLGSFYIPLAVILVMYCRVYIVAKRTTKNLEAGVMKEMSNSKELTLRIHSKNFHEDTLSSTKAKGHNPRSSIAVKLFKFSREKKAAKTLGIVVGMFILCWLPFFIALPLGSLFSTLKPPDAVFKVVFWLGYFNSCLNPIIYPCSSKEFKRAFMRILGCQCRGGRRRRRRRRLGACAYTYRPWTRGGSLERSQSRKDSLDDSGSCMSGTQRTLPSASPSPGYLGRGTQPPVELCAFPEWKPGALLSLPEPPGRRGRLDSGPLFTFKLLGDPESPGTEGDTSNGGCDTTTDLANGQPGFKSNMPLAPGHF
T2 sequence (P23944 whole entry): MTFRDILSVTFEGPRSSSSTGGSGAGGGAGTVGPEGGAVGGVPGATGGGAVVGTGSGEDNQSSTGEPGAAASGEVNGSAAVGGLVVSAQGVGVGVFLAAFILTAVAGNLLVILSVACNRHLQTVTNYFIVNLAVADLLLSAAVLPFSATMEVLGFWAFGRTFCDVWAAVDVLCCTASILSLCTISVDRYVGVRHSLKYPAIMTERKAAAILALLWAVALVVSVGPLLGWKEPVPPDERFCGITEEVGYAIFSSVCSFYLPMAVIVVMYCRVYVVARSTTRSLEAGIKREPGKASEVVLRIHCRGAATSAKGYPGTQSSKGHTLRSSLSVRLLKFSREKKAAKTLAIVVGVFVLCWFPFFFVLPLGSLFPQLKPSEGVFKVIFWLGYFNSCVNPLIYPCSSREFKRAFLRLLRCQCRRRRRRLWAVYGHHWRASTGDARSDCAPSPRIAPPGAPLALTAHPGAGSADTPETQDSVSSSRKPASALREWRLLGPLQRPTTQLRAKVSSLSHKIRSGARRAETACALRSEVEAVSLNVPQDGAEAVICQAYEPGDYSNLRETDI
T2 sequence (P43140 whole entry): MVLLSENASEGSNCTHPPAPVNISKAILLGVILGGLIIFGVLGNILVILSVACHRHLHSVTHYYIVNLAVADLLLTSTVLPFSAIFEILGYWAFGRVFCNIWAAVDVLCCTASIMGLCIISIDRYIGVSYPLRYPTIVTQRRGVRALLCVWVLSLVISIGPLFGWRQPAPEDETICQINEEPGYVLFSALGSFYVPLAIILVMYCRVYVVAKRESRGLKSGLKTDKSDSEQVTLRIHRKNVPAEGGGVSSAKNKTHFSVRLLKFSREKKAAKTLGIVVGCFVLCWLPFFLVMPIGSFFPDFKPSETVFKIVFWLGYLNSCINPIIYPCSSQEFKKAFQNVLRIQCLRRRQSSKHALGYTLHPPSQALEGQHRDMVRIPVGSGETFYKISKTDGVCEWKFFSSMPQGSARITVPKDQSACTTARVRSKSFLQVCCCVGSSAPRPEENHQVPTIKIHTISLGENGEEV
Method in brief: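 Rat cerebral cortex membranes in 50 mM Tris-HCl, 10 mM MgCl2, pH 7.4. About 250 µg protein incubated 30 min at 25 °C with 0.2 nM [3H]prazosin. Nonspecific binding with 10 µM phentolamine. Triplicates, filtration, scintillation counting. Ki by Cheng-Prusoff from iteratively fitted IC50. Prescreen at 10^-6 M, dose-response curves if displacement ≥55%.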

SMILES | Ki [nM]
CCCOC(=O)c1ccccc1N1CCN(CCCCN2C(=O)C3CCCN3C2=O)CC1 (configuration not stated) | 41
CC(C)C(=O)Nc1cccc(N2CCN(CCCCN3C(=O)C4CCCN4C3=O)CC2)c1.Cl (configuration not stated) | 5425
N#Cc1ccccc1N1CCN(CCCCN2C(=O)C3CCCN3C2=O)CC1 (configuration not stated) | 4.9
COc1ccccc1N1CCN(CCCN2CC(=O)N3CCCCC3C2=O)CC1 (configuration not stated) | 29
CCCCOc1ccccc1N1CCN(CCCCN2CC(=O)N3CCCC3C2=O)CC1 (configuration not stated) | 10.5
CCCOC(=O)c1ccccc1N1CCN(CCCCN2CC(=O)N3CCCCC3C2=O)CC1 (configuration not stated) | 392
CCCNC(=O)c1ccccc1N1CCN(CCCN2CC(=O)N3CCCCC3C2=O)CC1 (configuration not stated) | 811
N#Cc1ccccc1N1CCN(CCCN2CC(=O)N3CCCC3C2=O)CC1 (configuration not stated) | 17
CCCCOc1ccccc1N1CCN(CCCCN2C(=O)C3CCCCN3C2=O)CC1 (configuration not stated) | 5
O=C1C2CCCN2C(=O)CN1CCCCN1CCN(c2cccc(C(F)(F)F)c2)CC1 (configuration not stated) | 72
CCCCOc1ccccc1N1CCN(CCCN2C(=O)C3CCCN3C2=O)CC1 (configuration not stated) | 6.4
COc1ccccc1N1CCN(CCCCN2CC(=O)N3CCCC3C2=O)CC1 (configuration not stated) | 25
CCCCOc1ccccc1N1CCN(CCCN2CC(=O)N3CCCCC3C2=O)CC1 (configuration not stated) | 13
Cc1ccccc1N1CCN(CCCN2CC(=O)N3CCCC3C2=O)CC1 (configuration not stated) | 17
Cc1ccccc1N1CCN(CCCN2C(=O)C3CCCCN3C2=O)CC1 (configuration not stated) | 5.7
O=C1C2CCCCN2C(=O)N1CCCCN1CCN(c2ccccc2Br)CC1 (configuration not stated) | 6.2
Cc1ccccc1N1CCN(CCCCN2CC(=O)N3CCCCC3C2=O)CC1 (configuration not stated) | 27
CCCOC(=O)c1ccccc1N1CCN(CCCN2C(=O)C3CCCCN3C2=O)CC1 (configuration not stated) | 13

SMILES | Ki [nM]
CC(C)C(=O)Nc1cccc(N2CCN(CCCCN3CC(=O)N4CCCCC4C3=O)CC2)c1 (configuration not stated) | 16140
Nc1cccc(N2CCN(CCCCN3C(=O)C4CCCCN4C3=O)CC2)c1 (configuration not stated) | 231
O=C1C2CCCCN2C(=O)N1CCCCN1CCN(c2cccc(Br)c2)CC1 (configuration not stated) | 5.9
N#Cc1ccccc1N1CCN(CCCN2C(=O)C3CCCCN3C2=O)CC1 (configuration not stated) | 8.2
O=C1C2CCCN2C(=O)N1CCCN1CCN(c2cccc(Br)c2)CC1 (configuration not stated) | 25
N#Cc1ccccc1N1CCN(CCCCN2CC(=O)N3CCCCC3C2=O)CC1 (configuration not stated) | 30
CCCNC(=O)c1ccccc1N1CCN(CCCCN2CC(=O)N3CCCC3C2=O)CC1 (configuration not stated) | 1354
CCCOC(=O)c1ccccc1N1CCN(CCCN2CC(=O)N3CCCC3C2=O)CC1 (configuration not stated) | 12
CC(C)C(=O)Nc1cccc(N2CCN(CCCN3C(=O)C4CCCCN4C3=O)CC2)c1 (configuration not stated) | 4430
CCCNC(=O)c1ccccc1N1CCN(CCCCN2C(=O)C3CCCCN3C2=O)CC1 (configuration not stated) | 521
CC(C)C(=O)Nc1cccc(N2CCN(CCCN3CC(=O)N4CCCC4C3=O)CC2)c1 (configuration not stated) | 1440
O=C1C2CCCCN2C(=O)CN1CCCN1CCN(c2cccc(C(F)(F)F)c2)CC1 (configuration not stated) | 339
Nc1cccc(N2CCN(CCCN3C(=O)C4CCCN4C3=O)CC2)c1 (configuration not stated) | 393
Cc1ccccc1N1CCN(CCCCN2C(=O)C3CCCN3C2=O)CC1 (configuration not stated) | 7
CCCNC(=O)c1ccccc1N1CCN(CCCN2C(=O)C3CCCN3C2=O)CC1 (configuration not stated) | 608
CCS(=O)(=O)Nc1cccc(N2CCN(CCCCN3C(=O)C4CCCN4C3=O)CC2)c1 (configuration not stated) | > 1000
O=C1C2CCCCN2C(=O)N1CCCCN1CCN(c2ccccc2Oc2ccccc2)CC1 (configuration not stated) | 2.4
